Measured values: PubChem BioAssay AID492951 (Molecular Libraries Program, Specialized Chemistry Center, …, 2010)
Active and inactive are the calls of the source.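 Rule for the calls: active = inhibition above 10%; inactive = the rest.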

These compounds were tested against Hexokinase-4 (Homo sapiens) (UniProt P35557) (assay: human glucokinase inhibition, counter-screen for TbHK1 inhibitor project, biochemical, recombinant hGlck (AID 492951)). Conditions: G6PDH-coupled NADH absorbance 340 nm, at 10 µM; active compounds read high.
Hexokinase-4 (Homo sapiens), sequence (P35557 whole entry, looked up): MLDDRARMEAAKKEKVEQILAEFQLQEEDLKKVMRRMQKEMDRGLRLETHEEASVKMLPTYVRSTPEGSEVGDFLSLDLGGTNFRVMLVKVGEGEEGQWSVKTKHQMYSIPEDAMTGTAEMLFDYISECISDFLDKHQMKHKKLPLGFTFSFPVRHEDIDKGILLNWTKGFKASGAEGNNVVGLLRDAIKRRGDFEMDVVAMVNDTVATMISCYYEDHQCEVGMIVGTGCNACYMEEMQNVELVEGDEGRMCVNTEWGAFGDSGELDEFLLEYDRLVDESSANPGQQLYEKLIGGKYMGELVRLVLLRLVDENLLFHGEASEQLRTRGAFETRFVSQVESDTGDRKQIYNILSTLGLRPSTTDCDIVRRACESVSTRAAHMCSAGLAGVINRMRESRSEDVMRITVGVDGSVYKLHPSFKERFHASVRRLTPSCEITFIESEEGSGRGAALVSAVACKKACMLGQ
Outline: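 Test system: recombinant human glucokinase, G6PDH-coupled; Medium: pH 7.9 TEA buffer, MgCl2, NAD+; Also added: 20 mM glucose as reaction starter, plus 1 mM ATP; Compound dosing: single final test compound dose of 10 µM; Schedule: 10 min preincubation at room temperature; Measured by: NADH formation by absorbance at 340 nm; Repeats: triplicate.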

Structure (SMILES) | inhibition | outcome
COc1ccc(C(=O)Nc2cc(Cl)ccc2-c2noc(=O)[nH]2)cc1 | 30.1% (active) | –
COc1ccc(C(=O)Nc2cc(C)ccc2C(=O)O)cc1 | – | inactive
Cc1ccc(-n2sc3cc(F)ccc3c2=O)c(C)c1 | 55.6% (active) | –
COc1ccc(C(=O)Nc2cc(C(=O)O)ccc2Cl)cc1 | – | inactive
COc1ccccc1C(=O)Nc1cc(Cl)ccc1C(=O)O | – | inactive
COc1ccc(C(=O)Nc2cc(Br)ccc2C(=O)O)cc1 | – | inactive
O=c1c2cc([N+](=O)[O-])ccc2sn1-c1ccccc1 | 11.4% (active) | –
O=C(Nc1cc(Cl)ccc1C(=O)O)c1cocn1 | – | inactive
C=C(C)c1ccc(C(=O)Nc2cc(Cl)ccc2C(=O)O)cc1 | 25.9% (active) | –
O=C(Cn1sc2cc(F)ccc2c1=O)Nc1ccccc1 | 39.6% (active) | –
CN(C)c1ccc(NC(=O)Cn2sc3ccccc3c2=O)cc1 | 14.1% (active) | –
O=C(Cn1sc2ccccc2c1=O)Nc1ccccc1F | – | inactive
O=C(Cn1sc2ccccc2c1=O)Nc1ccccc1Cl | – | inactive
O=c1c2cc(F)ccc2sn1-c1ccccc1 | 50.1% (active) | –
COc1ccc(C(=O)O)c(NC(=O)c2ccc(Cl)cc2)c1 | 15.8% (active) | –
COc1ccc(C(=O)Nc2cc(Cl)ccc2C(N)=O)cc1 | 17.9% (active) | –
COc1ccc(C(=O)Nc2ccccc2-c2nn[nH]n2)cc1 | – | inactive
